The values that follow come from ChEMBL document CHEMBL1130141, “Mapping the peripheral benzodiazepine receptor binding site by conformationally restrained derivatives of 1-(2-chlorophenyl)-N-methyl-N-(1-methylpropyl)-3- isoquinolinecarboxamide (PK11195)” (J Med Chem, 1997).

For assay [1], the target named is T1, Translocator protein (Rattus norvegicus, UniProt P16257). Briefly: In vitro binding affinity (pIC50) was tested against peripheral benzodiazepine receptor (PBR) in rat.
The target in assay [2] is T1, Translocator protein. Briefly: In vitro displacement of [3H]PK11195 from the peripheral benzodiazepine receptor (PBR) in rat cortex.
Assay [3] deals with Translocator protein (Rattus norvegicus) (UniProt P16257). Briefly: In vitro binding affinity (pIC50) for peripheral benzodiazepine receptor (PBR) in rat (inactive). The method in brief:
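Male CD rat cerebral cortex, stored at -80°C, homogenized in ice-cold 50 mM PBS pH 7.4 with 100 mM NaCl and washed by centrifugation. Membranes used at 2.3 mg tissue per sample with 1 nM [3H]PK11195 for 120 min at 4°C, then filtered on GF/B and counted by scintillation. Nonspecific binding defined with 1 µM PK11195. IC50 from curve fitting of 6 concentrations.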

SMILES strings stand for the structures. The source made the active and inactive calls. The rule behind the calls is not given here.

T1 sequence (P16257 whole entry, looked up): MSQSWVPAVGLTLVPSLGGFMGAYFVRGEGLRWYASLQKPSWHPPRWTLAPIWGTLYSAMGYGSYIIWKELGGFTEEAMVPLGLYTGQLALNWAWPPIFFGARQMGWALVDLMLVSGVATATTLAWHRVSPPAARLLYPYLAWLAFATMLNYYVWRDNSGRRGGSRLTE
Sequence of Translocator protein (Rattus norvegicus) (P16257 whole entry, looked up): as above

`CCC(C)N(C)C(=O)c1nc2ccccc2c(-c2ccccc2F)c1C` (stereo not given): the concentration for half-maximal inhibition (IC50) (as a rule, the concentration that inhibits the measured activity by half) at Translocator protein [1] is 2.88 nM; on Translocator protein [2], 2.9 nM.
The corresponding values for `CCC(C)NC(=O)c1nc(-c2ccccc2)c2ccccc2c1C` (stereo not given) are 550 nM and 550 nM.
The corresponding values for `Cc1c(C(=O)NCc2ccc(Cl)cc2)nc2ccccc2c1-c1ccccc1F` are 269 nM and 270 nM.
For the compound `O=C1c2nc3ccccc3c(-c3ccccc3)c2CN1Cc1ccccc1`, the IC50 at Translocator protein [2] is over 10000 nM.
With `CCC(C)N1CCCc2c(nc(-c3ccccc3)c3ccccc23)C1=O` (stereo not given), the IC50 on Translocator protein [1] is 794 nM; at Translocator protein [2], 780 nM.
In turn, `CCC(C)N1Cc2c(nc3ccccc3c2-c2ccccc2F)C1=O` (stereo not given) registered an IC50 at Translocator protein [2] of over 10000 nM.
`CN(Cc1ccccc1)C(=O)c1nc2ccccc2c2c1CCc1ccccc1-2`: the IC50 on Translocator protein [1] is 8.91 nM; on Translocator protein [2], 8.9 nM.
`Cc1c(C(=O)NCc2ccc(Cl)cc2)nc2ccccc2c1-c1ccccc1`: the IC50 at Translocator protein [1] and on Translocator protein [2] was 1700 nM throughout.
Consider `Cc1c(C(=O)N(C)Cc2ccccc2)nc2ccccc2c1-c1ccccc1`, for which the IC50 at Translocator protein [1] was 2.09 nM; at Translocator protein [2] it was 2.1 nM.
The corresponding values for `CCC(C)N1CC=Cc2c(nc(-c3ccccc3)c3ccccc23)C1=O` (stereo not given) are 490 nM and 490 nM.
The corresponding values for `O=C1c2nc3ccccc3c(-c3ccccc3)c2CCCN1Cc1ccccc1` are 170 nM and 170 nM.
On the same counts, the results for `CCC(C)N(C)C(=O)c1nc2ccccc2c(-c2ccccc2)c1C` (stereo not given) are 2.09 nM and 2.1 nM.
Take `CCC(C)N1CCCc2c(nc3ccccc3c2-c2ccccc2)C1=O` (stereo not given): the concentration for half-maximal inhibition (IC50) at Translocator protein [1] and on Translocator protein [2] was 1200 nM in each case.
For `CN(Cc1ccccc1)C(=O)c1nc2ccccc2c2c1OCCc1ccccc1-2`, the 50% inhibitory concentration (IC50) on Translocator protein [1] and at Translocator protein [2] was 10 nM each time.
Regarding `Cc1c(C(=O)N(C)Cc2ccc(Cl)cc2)nc2ccccc2c1-c1ccccc1`, the IC50 on Translocator protein [1] was 9.77 nM; at Translocator protein [2], 9.8 nM.
Turning to `CCC(C)NC(=O)c1nc2ccccc2c(-c2ccccc2F)c1C` (stereo not given), the IC50 on Translocator protein [1] is 12.9 nM; on Translocator protein [2] it was 13 nM.
On the same counts, the results for `CCC(C)NC(=O)c1nc2ccccc2c(-c2ccccc2)c1C` (stereo not given) are 229 nM and 230 nM.
On the same counts, the results for `COc1ccc(N(C)C(=O)c2nc3ccccc3c(-c3ccccc3)c2C)cc1` are 8.71 nM and 8.8 nM.
On the same counts, the results for `O=C1c2nc(-c3ccccc3)c3ccccc3c2C=CCN1Cc1ccccc1` are 45.7 nM and 45 nM.
On Translocator protein [2], `CN1CCCc2c(nc3ccccc3c2-c2ccccc2)C1=O` displayed an IC50 of over 10000 nM.
Take `CCC(C)N1Cc2c(nc(-c3ccccc3)c3ccccc23)C1=O` (stereo not given): the results for the IC50 at Translocator protein [1] and at Translocator protein [2] were 617 nM and 620 nM, respectively.
Consider `Cc1c(C(=O)N(C)Cc2ccc(Cl)cc2)nc2ccccc2c1-c1ccccc1F`, for which the figures for the IC50 at Translocator protein [1] and at Translocator protein [2] were 3.39 nM and 3.4 nM, respectively.
The corresponding values for `CCCCC1c2c(nc3ccccc3c2-c2ccccc2)C(=O)N1Cc1ccccc1` (stereo not given) are 813 nM and 810 nM.
The corresponding values for `Cc1c(C(=O)N(C)Cc2ccccc2)nc(-c2ccccc2)c2ccccc12` are 3.09 nM and 3.1 nM.
On the same counts, the results for `CCC(C)N(C)C(=O)c1nc(-c2ccccc2)c2ccccc2c1C` (stereo not given) are 11.2 nM and 11 nM.
`Cc1c(C(=O)N(C)c2ccc(Cl)cc2)nc2ccccc2c1-c1ccccc1`: the IC50 on Translocator protein [1] is 6.46 nM; at Translocator protein [2] it was 6.4 nM.
As for `O=C1c2nc(-c3ccccc3)c3ccccc3c2CN1Cc1ccccc1`, the values for the IC50 at Translocator protein [1] and at Translocator protein [2] were 479 nM and 480 nM, respectively.
For `Cc1c(C(=O)NCc2ccccc2)nc2ccccc2c1-c1ccccc1`, the IC50 at Translocator protein [1] and on Translocator protein [2] was 1200 nM each time.
As to `CCC(C)N1Cc2c(nc3ccccc3c2-c2ccccc2)C1=O` (stereo not given), in assay [3], the “Log IC50” value was “inactive”. In addition, the 50% inhibitory concentration (IC50) at Translocator protein [2] was over 10000 nM.
